PfG6PD inh: PfG6PD (Plasmodium falciparum) enzyme inhibition | PfGluPho enzyme, NADPH resazurin-diaphorase fluorescence | inhibition, % at 20 µM | hit rate 0.78% among 350,000 | AID 504690;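 active = inhibition reaching at least a set limit at 20 µM in the primary screen, cut at about 59% in these data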;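 note: 0% = DMSO wells with substrate and 100% = DMSO wells lacking glucose-6-phosphate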
G6PDH CS: inhibits Leuconostoc G6PDH, flagging false hits in G6PDH-based assays | Purified L. mesenteroides G6PDH, diaphorase/resazurin coupled fluorescence, 45 min | inhibition, % at 5 µM | hit rate 0.12% among 200,000; in the data active = inhibition above about 50%
Diaph inh CS: inhibits diaphorase or chemically oxidizes, flagging diaphorase assay artifacts; diaphorase resazurin-to-resorufin fluorescence, NADH, 16 min; bacterial (C. kluyveri) enzyme, not human; inhibition, % at 20 µM; hit rate 0.69% among 190,000; AID 1217;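 active = primary screen inhibition at 20 µM above a set limit, cut at about 50% in these data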;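 note: plate controls were DMSO with full reaction for no effect and wells lacking NADH for full effect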
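material = Clostridium kluyveri diaphorase enzyme | amount = 0.14 U/mL diaphorase, enzyme working solution | schedule = incubation 16 min, room temperature | detection = fluorescence of resorufin formed from resazurin, Ex 544/Em 590 nm | benchmarks = positive control minus NADH, DMSO neutral control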
HKDC1 inhibitor: inhibitors of human hexokinase HKDC1; AID 493160; inhibition, % at 20 µM; hit rate 0.16% among 340,000; Q2TB90; recombinant HKDC1, G6PDH/diaphorase resazurin coupled fluorescence;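 active = inhibition above about 35% when tested at 20 µM, limit read from the data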;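 note: plate controls were DMSO wells with enzyme for no effect and DMSO wells lacking enzyme for full effect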
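Test system: HK5 enzyme. Quantity: 5 µg/mL HK5 final. Reagent: glucose and ATP substrates. Schedule: 90 min reaction incubation at room temperature, dark. Technique: resazurin-to-resorufin fluorescence via G6PDH and diaphorase coupling, 525/613 nm. Control set: DMSO wells with and without enzyme mix.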
PfGluPho conf: confirmation of Plasmodium falciparum G6PD inhibitors; shares compounds with PfG6PD inh; recombinant PfGluPho, NADPH-diaphorase-resazurin fluorescence; inhibition, % at 20 µM; hit rate 34% among 2,400; AID 504753;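 active = inhibition of at least 50% at 20 µM in any single replicate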;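 note: 0% = DMSO with substrate and 100% = DMSO lacking glucose-6-phosphate substrate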
Diaph ctr 10uM: counter-screen for P. falciparum G6PD inhibitors: diaphorase inhibitors, oxidizers | shares compounds with PfG6PD inh | inhibition, % at 20 µM | hit rate 39% among 820 | AID 504862 | diaphorase-coupled resazurin reduction, fluorescence, NADPH 10 uM;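 active = average inhibition reaching 50% or more with the compound at 20 µM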;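 note: resorufin red fluorescence formed as diaphorase reduces resazurin using NADPH; 0% = DMSO with enzyme and 100% = DMSO without enzyme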
Diaphorase 30uM: diaphorase inhibition or oxidation at 30 uM NADPH | shares compounds with PfG6PD inh | hit rate 29% among 820 | inhibition, % at 20 µM | Diaphorase/resazurin coupled assay, resorufin fluorescence;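 active = inhibition averaging 50% or more, tested at 20 µM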;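 note: 0% = DMSO with enzyme and 100% = DMSO wells lacking diaphorase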
* = called active by the depositor; . = not tested or not shown; ! = not active in a repeat. In the library only some 1.2% were active in any assay of this set; here they are far more common.

SMILES | PfG6PD inh | G6PDH CS | Diaph inh CS | HKDC1 inhibitor | PfGluPho conf | others
N#Cc1cn(CCOc2ccc(F)cc2)c2ccccc12 | 84* | 6 | 16 | 2 | 34
CCN(CC)c1ccc(NC(=O)COc2ccccc2C)cc1S(=O)(=O)Nc1ccccc1OC | 61* | -14 | 15 | 8 | 23
CCOc1ccccc1NC(=O)COC(=O)COc1cccc2c1OC(C)(C)C2 | -5 | . | . | . | .
Cc1ccc(O)c(N=Cc2cccs2)c1 | 71* | 36 | 30 | 15 | 45
NC(=O)NCCC1=CCCCC1 | 3 | -3 | 4 | -3 | .
CC(C)C(NC(=O)c1ccco1)C(=O)NCc1ccc(C(=O)O)cc1 (centres undefined) | 3 | . | . | -2 | .
O=C(Nc1ccc(N2CCOCC2)c(Cl)c1)c1ccc(F)cc1 | 94* | -1 | 13 | -5 | 27
CCCC(=O)OCCNc1cc(Sc2nc3ccccc3[nH]2)c2nonc2c1[N+](=O)[O-] | 65* | 3 | 39 | 6 | 39
CC(=O)N(Cc1ccc(F)cc1)C1=C(NCc2ccccc2)C(=O)c2ccccc2C1=O | 71* | 51* | 34 | 29 | 46
O=C(CSc1ccccn1)Nc1nonc1[N+](=O)[O-] | 112* | . | . | 13 | 110* | Diaph ctr 10uM=87*;Diaphorase 30uM=91*
COc1cc(N)c(C(=O)c2nccc3cc(OC)c(OC)cc23)cc1OC | -6 | . | . | -10 | .
CC1CC(C)CN(C(=O)C(C)N2CCN(S(=O)(=O)c3ccc(Br)s3)CC2)C1 (centres undefined) | 13 | . | . | -3 | .
O=C1CCN(c2ccccc2)N1 | 119* | . | . | 15 | 109* | Diaph ctr 10uM=16;Diaphorase 30uM=8
C=CCn1cc(C(=O)NCCCN(CC)CC)c(=O)c2cc(S(=O)(=O)N3CCC(C)CC3)ccc21 | 28 | . | . | -1 | .
O=C(CSc1nc2ncc(Cl)cc2[nH]1)Nc1ccccc1-c1ccccc1 | -14 | . | . | 3 | .
C=C(CN(C)C)C(=O)c1ccc(C)cc1C | 68* | . | . | 9 | 45
Cc1ccc(Nc2cc(C)c3c(O)cccc3n2)cc1C | 125* | . | . | 14 | 36
Cc1ccnc(SCC(=O)NC2CCCCCC2)n1 | 5 | . | . | -1 | .
COc1ccc(NS(=O)(=O)c2ccc(N3CCCC3)c(N)c2)cc1 | -7 | . | . | 0 | .
COc1ccc2oc(C)c(C(=O)c3ccc([N+](=O)[O-])cc3)c2c1 | 67* | -4 | 18 | 15 | 15
CC1=C/C(=N\OS(=O)(=O)c2ccccc2)C(C)=CC1=O | 111* | 4 | 100* | 18 | 105* | Diaph ctr 10uM=98*;Diaphorase 30uM=103*
C=CCn1c(SCC(=O)Nc2ccc(F)cc2)nnc1-c1cnccn1 | 64* | . | . | -2 | 35
CC(=O)Nc1ccccc1OCC(=O)c1cc(C)n(Cc2cccs2)c1C | -7 | -4 | 20 | -1 | .
O=C(Nc1ccccc1C(=O)O)c1ccc2ccccc2n1 | 74* | 9 | 13 | 0 | 70* | Diaph ctr 10uM=59*;Diaphorase 30uM=68*
CCOCc1c(C(=O)Nc2ccc(OC)nc2)oc2ccccc12 | 41 | . | . | -3 | .
SMILES | PfG6PD inh | G6PDH CS | Diaph inh CS | HKDC1 inhibitor | PfGluPho conf | others
O=C(CCc1nnc(CCCc2ccccc2)o1)NCCc1ccccc1 | -1 | 4 | 5 | -9 | .
Cc1ccc(OCCn2cc(/C=C3\C(=O)NN(c4ccccc4)C3=O)c3ccccc32)cc1 | 65* | 17 | 16 | 8 | 33
CCc1nnc(NC(=O)c2c(-c3ccccc3)noc2C)s1 | -12 | . | . | -2 | .
CCN(CC)S(=O)(=O)c1cccc(C(=O)N/N=C/c2ccc(O)c(O)c2O)c1 | 66* | 10 | 80* | 2 | 71* | Diaph ctr 10uM=76*;Diaphorase 30uM=86*
O=C(C1CC=CCC1)N1CCN(S(=O)(=O)c2ccc(F)cc2)CC1 (centres undefined) | -3 | . | . | -4 | .
COC(=O)c1ccc2c(c1C(=O)OC)CN(S(=O)(=O)C(C)(C)C)[C@H]2CCO | 9 | . | . | -9 | .
Cc1cc(C(=O)Cn2nnc3ccccc3c2=O)c(C)n1-c1ccccc1F | 65* | 0 | 19 | 8 | 19
O=C(O)CCNS(=O)(=O)c1ccc2ccccc2c1 | -8 | -1 | 5 | -7 | .
O=C(/C=C/c1ccc(Cl)cc1Cl)OCC(=O)N1CCCC1 | 4 | . | . | 4 | .
Cc1ccc(-c2cc(-c3ccc(F)cc3)c(C#N)c(N)n2)o1 | 48 | 10 | 24 | 4 | .
Clc1ccc(Cl)c(-c2nn3c(COc4ccccc4)nnc3s2)c1 | 60* | -25 | 3 | -19 | 36
